# Assay outcomes (PubChem)
# Rows were chosen to be rich in hits. Some 3.1% of all compounds tested hit in one or more screens of this group.
# SENP8 block-1: SENP8 protease inhibition; Q96LD8; purified SENP8, Z-RLRGG-aminoluciferin cleavage, luminescence; inhibition, % at 10 µM; 1.2% of 330,000 active; AID 2540; in the data active = inhibition above about 50%
# SENP6 block: blocks the human protease SENP6. 1.8% of 330,000 active. Recombinant SENP6 catalytic domain, aminoluciferin luminescence. Q9GZR1. AID 2599. inhibition, % at 10 µM;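 active = inhibition above about 50% at the single tested dose, limit read from the data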;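 note: plate controls were DMSO wells with enzyme for no effect and DMSO wells lacking enzyme for full effect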
# UBC13 polyUb: inhibitors of human UBC13 polyubiquitin chain formation; P61088; TR-FRET; inhibition, % at 20 µM; 0.47% of 330,000 active; AID 485273; in the data active = inhibition above about 45%, passing the limit was not always enough
# Target sequence (P61088 whole entry, looked up): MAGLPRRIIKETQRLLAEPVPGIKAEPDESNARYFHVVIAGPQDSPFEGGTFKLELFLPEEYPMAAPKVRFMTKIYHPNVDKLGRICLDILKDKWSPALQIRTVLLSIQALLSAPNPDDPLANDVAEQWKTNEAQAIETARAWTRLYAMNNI
# SENP8 block-2: SENP8 (human) protease inhibition | Q96LD8 | recombinant SENP8, Nedd8 substrate fluorescence | inhibition, % at 20 µM | 0.64% of 360,000 active | AID 602440; in the data active = inhibition mostly above about 40%, no sharp cut-off; inactive = mostly below about 27%
# Apaf1 inhib: human Apaf-1 inhibition. O14727. reconstituted apoptosome caspase-3 activity, DEVD-Rh110 fluorescence. inhibition, % at 20 µM. 0.71% of 330,000 active. AID 489030; active = inhibition of at least 40% at 20 µM;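 note: plate controls were DMSO wells for no effect and DEVD-CHO caspase inhibitor wells for full effect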
#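 Material: reconstituted apoptosome with Apaf-1, cytochrome c, caspase-9, procaspase-3, dATP. Technique: Rh110 fluorescence intensity. Buffer or medium: pH 7.5 Hepes buffer with CHAPS, BSA, DTT. Times: 30 min plus 50 min, RT.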
# SENP7 inh: blocks the human protease SENP7. inhibition, % at 5 µM. recombinant SENP7, Z-RLRGG-aminoluciferin luminescence, 40 min. Q9BQF6. 1.5% of 330,000 active;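 active = inhibition above about 50% at the single test dose, limit read from the data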;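 note: plate controls were DMSO with enzyme for no effect and no enzyme buffer wells for full effect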
# Target sequence (Q9BQF6 706-1050 limits assumed): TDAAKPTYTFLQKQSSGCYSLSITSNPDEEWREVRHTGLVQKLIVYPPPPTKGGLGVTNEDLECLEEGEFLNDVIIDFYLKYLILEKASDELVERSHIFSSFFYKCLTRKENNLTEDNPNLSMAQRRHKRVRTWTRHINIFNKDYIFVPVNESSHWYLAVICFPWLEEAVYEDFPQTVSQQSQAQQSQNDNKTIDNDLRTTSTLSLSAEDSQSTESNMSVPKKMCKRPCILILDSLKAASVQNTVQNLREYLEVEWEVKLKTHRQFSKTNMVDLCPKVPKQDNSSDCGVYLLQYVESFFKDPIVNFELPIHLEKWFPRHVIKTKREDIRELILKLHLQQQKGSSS
# SENP8 confirm: human SENP8 inhibition, confirmed | 40% of 6,200 active | shares compounds with SENP7 inh | Recombinant SENP8, Z-RLRGG-aminoluciferin luminescence, 60 min | inhibition, % at 12.5 µM;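 active = mean inhibition across replicates above about 50%, limit read from the data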
# SENP6 conf: human SENP6 inhibition, confirmed; shares compounds with SENP7 inh; recombinant SENP6, Z-RLRGG-aminoluciferin luminescence; inhibition, % at 12.5 µM; 58% of 6,200 active
# SENP7 conf: confirmation of human SENP7 protease inhibitors; AID 488917; shares compounds with SENP7 inh; 69% of 6,200 active; recombinant SENP7, Z-RLRGG-aminoluciferin luminescence, 40 min; inhibition, % at 12.5 µM
# Casp3 SENP sel: inhibits human caspase-3 in SENP selectivity test; shares compounds with SENP7 inh; purified caspase-3, Z-DEVD-aminoluciferin luminescence, 60 min; inhibition, % at 12.5 µM; 60% of 6,200 active; AID 488918;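 active = mean inhibition above about 50%, limit read from the data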;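 note: plate controls were enzyme with DMSO for no effect and wells without caspase-3 for full effect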
# SENP luc ctr: luminescence interference (SENP counter-screen); shares compounds with SENP7 inh; inhibition, % at 12.5 µM; 39% of 6,200 active; Pre-incubated SENP8/Z-RLRGG-aminoluciferin, luciferase luminescence interference; AID 488919;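 active = mean inhibition above about 50% when retested at one dose, limit read from the data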;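 note: plate controls were DMSO wells with completed reaction for no effect and substrate without enzyme for full effect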
# The depositor's hits bear a star; · = not tested or not shown.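 Rule for the calls, unless noted: active = mean inhibition above about 50% in the one-dose retest (limit read from the data); inactive = the rest.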
SMILES,SENP8 block-1,SENP6 block,UBC13 polyUb,SENP8 block-2,Apaf1 inhib,SENP7 inh,SENP8 confirm,SENP6 conf,SENP7 conf,Casp3 SENP sel,SENP luc ctr
CCOC(=O)N1CCN(C(=O)C[C@@H]2C[C@@]3(C(=O)OC)CC(C)(C)CC=C3N(Cc3cccc4ccccc34)C2=O)CC1,·,·,·,19,·,·,·,·,·,·,·
O=C(NNC(=O)c1ccc(-c2ccccc2)cc1)c1ccccc1,30,-5,4,10,-6,62*,34,41,82*,80*,47
Cc1nn(-c2ccccc2Cl)c(Cl)c1/C=N/Nc1nc2ccccc2s1,5,34,-15,-45,10,81*,-9,-4,-7,-4,6
Cn1cccc1/C=C1\SC(=Nc2ccccc2)NC1=O,72*,80*,-10,18,1,65*,44,61*,64*,63*,27
CC1(C(=O)Nc2ccc(F)cc2F)CCN1C(=O)Cc1ccccc1 (stereo not drawn),·,·,·,8,·,·,·,·,·,·,·
CCc1cc(C(=O)NNC(=S)Nc2ccccc2C)cs1,36,60*,3,13,0,28,33,30,19,14,38
O=C(CCN1C(=O)/C(=C/c2ccc3c(c2)OCO3)SC1=S)Nc1cccc(C(=O)O)c1,0,9,-22,29,3,-16,·,·,·,·,·
C[C@H](CO)N1C[C@H](C)[C@H](CN(C)S(=O)(=O)c2ccc(Cl)cc2)OCc2ccccc2-c2c(n(C)c3ccccc23)C1=O,·,·,·,3,·,·,·,·,·,·,·
O=C(COC(=O)c1ccc([N+](=O)[O-])s1)Nc1ccc(F)cc1,69*,66*,-13,34,38,40,68*,88*,48,13,-5
Cc1ccc(Nc2ccccc2)cc1,-5,-19,2,18,2,3,·,·,·,·,·
CCOc1ccc(-c2nc(-c3ccccc3C)no2)cc1,95*,93*,11,·,-9,99*,70*,56*,32,78*,25
CCOc1ccc(-c2cnc3ccccc3n2)cc1,93*,96*,43,-441,1,98*,8,61*,79*,88*,58*
COC(=O)C[C@H]1C=C[C@H](NS(=O)(=O)c2cn(C)cn2)[C@@H](CO)O1,·,·,·,10,·,·,·,·,·,·,·
O=C(Cn1cc(SCc2ccc(Cl)cc2)c2ccccc21)N1CCOCC1,44,67*,-6,19,28,49,13,65*,82*,26,21
COc1cc2nn(-c3ccccc3N)nc2cc1OC,·,·,·,-494,·,·,·,·,·,·,·
CC(=O)Nc1ccc(CN(C)c2c(C)nc3ccc(C(=O)N(C)Cc4ccco4)cn23)cc1,·,·,·,-2,·,·,·,·,·,·,·
COC(=O)[C@]12CCCCC=C1N(Cc1cccc3ccccc13)C(=O)[C@H](CC(=O)NCCc1ccccc1OC)C2,·,·,·,12,·,·,·,·,·,·,·
OC[C@@H]1CN(Cc2ccncc2)C[C@H](n2cnc3c(N4CCOCC4)ncnc32)O1,·,·,·,6,·,·,·,·,·,·,·
Cc1cccc(NC(=O)c2ccc(OC3CSC3)cc2)c1,91*,94*,1,14,16,97*,66*,89*,99*,93*,61*
Cc1ccc(N=Cc2c(O)c3ccccc3oc2=O)cc1F,35,-11,5,-200,0,70*,31,25,33,9,18
CC(Nc1ccc(S(=O)(=O)N2CCN(C)CC2)cc1[N+](=O)[O-])c1ccccc1 (stereo not drawn),8,0,-8,13,14,6,·,·,·,·,·
N/C(=N\OC(=O)c1cccc(F)c1)c1ccccc1,77*,91*,-9,13,15,95*,83*,85*,97*,92*,78*
O=C(Nc1cccnc1)C1Cc2c(-c3cccc(F)c3)ccnc2O1 (stereo not drawn),·,·,·,7,·,·,·,·,·,·,·
CC(=O)Nc1ccc(NC(=O)CSc2nnc(NC(=O)c3cccc(F)c3)s2)cc1,68*,77*,3,-73,-12,52*,62*,70*,91*,82*,19
COC(=O)C1CCN(S(=O)(=O)Cc2ccccc2Cl)CC1,1,2,1,16,1,-2,·,·,·,·,·
SMILES,SENP8 block-1,SENP6 block,UBC13 polyUb,SENP8 block-2,Apaf1 inhib,SENP7 inh,SENP8 confirm,SENP6 conf,SENP7 conf,Casp3 SENP sel,SENP luc ctr
O=C1N=C2N(CCN3CCCCC3)c3ccccc3N2/C1=C\c1ccc([N+](=O)[O-])s1,·,·,·,24,·,·,·,·,·,·,·
CCOc1cc(/C=C2\C(=O)N(c3nc(-c4ccc(Br)cc4)cs3)N=C2c2ccccc2)ccc1O,5,51*,-14,27,53*,-2,10,7,-3,-2,-1
CC(C)N1CCC1(C)C(=O)Nc1cccc2ccccc12 (stereo not drawn),·,·,·,-8,·,·,·,·,·,·,·
O=S(=O)(c1ccc(Cl)cc1)N1CCN(Cc2ccc(O)c3ncccc23)CC1,-7,-6,-26,11,24,-3,·,·,·,·,·
CCOC(=O)C1=CCN(S(=O)(=O)c2ccc(C)cc2)C1c1cccc(C)c1 (stereo not drawn),·,·,·,12,·,·,·,·,·,·,·
CC1CN(C(=O)COC(=O)/C=C/c2ccccc2)CC(C)O1 (stereo not drawn),·,·,·,26,·,·,·,·,·,·,·
O=C(O)c1ccc(-c2ccccn2)s1,-2,5,-4,-4,-1,8,·,·,·,·,·
O=C1C=C(Nc2ccc(F)cc2)c2ccccc2C1=O,72*,82*,-256,-237,87*,45,11,89*,23,40,-4
Cc1nc2cc(-c3ccccc3)sc2c(=O)n1N,96*,96*,-14,-9,10,99*,98*,99*,102*,98*,97*
CCOC(=O)/C=C(\C)Sc1cc(=O)oc2ccccc12,-9,-20,-7,10,10,-9,·,·,·,·,·
O=C1c2ccccc2C(=O)c2c1ccc(O)c2O,·,·,·,29,·,·,·,·,·,·,·
O=C(N/N=C/c1ccc([N+](=O)[O-])cc1)c1[nH]ncc1Br,72*,86*,-6,20,11,85*,-4,9,48,88*,15
CCNC(=O)C1CCCN(C(=O)c2ccc3ccccc3c2)CC1 (stereo not drawn),·,·,·,11,·,·,·,·,·,·,·
